ChEMBL document CHEMBL1955854, “New retinoid derivatives as back-ups of Adarotene” (Bioorg Med Chem, 2012)

What was measured:
[1] = Chemical stability in aqueous buffer containing 5% DMSO and 5% tween 80 at pH 1.2 assessed as compound recovery in anoxic conditions after 3 hrs by UPLC analysis; assay type: physicochemical; details: read-out: Stability
In short: (§1)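 Stability at 37 °C in aqueous buffer with 5% DMSO and 5% Tween 80 at pH 1.2, 6.8 or 7.4; percent recovery by HPLC/UPLC on BEH C18 column, water+0.1% TFA/acetonitrile gradient from 40% to 95% acetonitrile over 8 min, room temperature.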

[2] = Chemical stability in aqueous buffer containing 5% DMSO and 5% tween 80 at pH 6.8 assessed as compound recovery in anoxic conditions after 24 hrs by UPLC analysis; assay type: physicochemical; details: read-out: Stability; in short: as §1
[3] = Chemical stability in aqueous buffer containing 5% DMSO and 5% tween 80 at pH 7.4 assessed as compound recovery in anoxic conditions after 24 hrs by UPLC analysis; assay type: physicochemical; details: read-out: Stability; in short: as §1
[4] = Chemical stability in aqueous buffer containing 5% DMSO and 5% tween 80 at pH 1.2 assessed as compound recovery in anoxic conditions after 12 hrs by UPLC analysis; assay type: physicochemical; details: pH 1.2, 12 h; in short: as §1
NCI-H460 [5] = assay: Antiproliferative activity against human NCI-H460 cells incubated for 24 hrs drug exposure measured after 48 hrs of recovery by sulforhodamine B assay; assay type: functional, cell-based
A-431 [6] = assay: Antiproliferative activity against human A431 cells incubated for 24 hrs drug exposure measured after 48 hrs of recovery by sulforhodamine B assay; assay type: functional, cell-based
A-431 [7] = assay: Antitumor activity against human A431 cells xenografted in nude CD1 mouse assessed as tumor volume inhibition at 35 mg/kg, ip administered qd 3 times per week for 2 weeks relative to control; assay type: functional; details: A-431, ip, 336 h, route intraperitoneal, read-out: TGI
In short: (§2)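 A431 epidermoid carcinoma cells (5 × 10⁶) from in vitro culture were injected s.c. into the right flank of CD1 nude mice on day 0, with 8 mice per group. Dosing began on day 3, at tumors of about 50 mm³, on a qdx3/wx2w schedule. Vehicle was 10% DMSO, 9% HPBCD and 14.4% PEG1000 in water. Tumor diameters were measured twice weekly by caliper, and TVI% was taken versus the vehicle group (Mann–Whitney).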

A-431 [8] = assay: Antitumor activity against human A431 cells xenografted in nude CD1 mouse assessed as tumor volume inhibition at 35 mg/kg, po administered qd 3 times per week for 2 weeks relative to control; assay type: functional; details: A-431, 336 h, read-out: TGI; in short: as §2
Mus musculus [9] = assay: Toxicity in nude CD1 mouse xenografted with human A431 cells assessed as body weight loss at 35 mg/kg, ip administered qd 3 times per week for 2 weeks; assay type: organism-based, A-431; design: dose 35 mg/kg, route intraperitoneal; details: in vivo, 336 h
In short: (§3)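 CD1 nude mice bore s.c. A431 xenografts (5 × 10⁶ cells, right flank, 8 mice per group). Dosing started on day 3 on a qdx3/wx2w schedule, in vehicle of 10% DMSO, 9% HPBCD and 14.4% PEG1000 in water. Mice were weighed daily, and BWL% = 100 − (mean body weight day x / mean body weight day 1 × 100), with day 1 the first treatment day. The maximum BWL is reported.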

Mus musculus [10] = assay: Toxicity in nude CD1 mouse xenografted with human A431 cells assessed as body weight loss at 35 mg/kg, po administered qd 3 times per week for 2 weeks; assay type: organism-based, A-431; design: dose 35 mg/kg, route oral; details: in vivo, 336 h; in short: as §3
[11] = Solubility in water; assay type: physicochemical; details: buffer
[12] = Chemical stability in aqueous buffer containing 5% DMSO and 5% tween 80 at pH 7.4 assessed as compound recovery in anoxic conditions after 6 hrs by UPLC analysis; assay type: physicochemical; details: read-out: Stability; in short: as §1
A-431 [13] = assay: Antitumor activity against human A431 cells xenografted in nude CD1 mouse assessed as tumor volume inhibition at 37 mg/kg, ip administered qd 3 times per week for 2 weeks relative to control; assay type: functional; details: A-431, ip, 336 h, route intraperitoneal, read-out: TGI; in short: as §2
A-431 [14] = assay: Antitumor activity against human A431 cells xenografted in nude CD1 mouse assessed as tumor volume inhibition at 37 mg/kg, po administered qd 3 times per week for 2 weeks relative to control; assay type: functional; details: A-431, 336 h, read-out: TGI; in short: as §2
Mus musculus [15] = assay: Toxicity in nude CD1 mouse xenografted with human A431 cells assessed as body weight loss at 37 mg/kg, ip administered qd 3 times per week for 2 weeks; assay type: organism-based, A-431; design: dose 37 mg/kg, route intraperitoneal; details: in vivo, 336 h; in short: as §3
Mus musculus [16] = assay: Toxicity in nude CD1 mouse xenografted with human A431 cells assessed as body weight loss at 37 mg/kg, po administered qd 3 times per week for 2 weeks; assay type: organism-based, A-431; design: dose 37 mg/kg, route oral; details: in vivo, 336 h; in short: as §3
Plasma [17] = assay: Prodrug conversion in mouse plasma assessed as drug concentration at 0.5 hrs; assay type: ADME, cell-free
In short: (§4)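 Prodrugs already shown stable at pH 1.2, 6.8 and 7.4 were incubated in murine plasma and sampled over time up to 6 h. A parallel incubation used murine plasma pretreated with the esterase inhibitor PMSF (phenylmethyl sulfonyl fluoride).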

Plasma [18] = assay: Prodrug conversion in mouse plasma assessed as drug concentration at 1 hr; assay type: ADME, cell-free; in short: as §4
Plasma [19] = assay: Prodrug conversion in mouse plasma assessed as drug concentration at 3 hrs; assay type: ADME, cell-free; in short: as §4
Plasma [20] = assay: Prodrug conversion in mouse plasma assessed as drug concentration at 6 hrs; assay type: ADME, cell-free; in short: as §4
Plasma [21] = assay: Prodrug conversion in mouse plasma assessed as drug concentration at 6 hrs in presence of esterase inhibitor PMSF; assay type: ADME, cell-free; in short: as §4
A-431 [22] = assay: Antitumor activity against human A431 cells xenografted in nude CD1 mouse assessed as tumor volume inhibition at 40 mg/kg, ip administered qd 3 times per week for 2 weeks relative to control; assay type: functional; details: A-431, ip, 336 h, route intraperitoneal, read-out: TGI; in short: as §2
A-431 [23] = assay: Antitumor activity against human A431 cells xenografted in nude CD1 mouse assessed as tumor volume inhibition at 40 mg/kg, po administered qd 3 times per week for 2 weeks relative to control; assay type: functional; details: A-431, 336 h, read-out: TGI; in short: as §2
Mus musculus [24] = assay: Toxicity in nude CD1 mouse xenografted with human A431 cells assessed as body weight loss at 40 mg/kg, ip administered qd 3 times per week for 2 weeks; assay type: organism-based, A-431; design: dose 40 mg/kg, route intraperitoneal; details: in vivo, 336 h; in short: as §3
Mus musculus [25] = assay: Toxicity in nude CD1 mouse xenografted with human A431 cells assessed as body weight loss at 40 mg/kg, po administered qd 3 times per week for 2 weeks; assay type: organism-based, A-431; design: dose 40 mg/kg, route oral; details: in vivo, 336 h; in short: as §3
NCI-H460 [26] = assay: Antitumor activity against human NCI-H460 cells xenografted in nude CD1 mouse assessed as tumor volume inhibition at 25 mg/kg, po administered qd 3 times per week for 2 weeks relative to control; assay type: functional; details: NCI-H460, 336 h, read-out: TGI
In short: (§5)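 CD1 nude mice given s.c. right-flank NCI-H460 (3 × 10⁶) or A431 (5 × 10⁶) cells from culture on day 0; eight mice per group. Dosing began day 3 at ~50 mm³ tumors; vehicle 10% DMSO, 9% HPBCD, 14.4% PEG1000 in water. Diameters taken biweekly by caliper; mice weighed daily, maximum BWL% reported; Mann–Whitney versus vehicle.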

NCI-H460 [27] = assay: Antitumor activity against human NCI-H460 cells xenografted in nude CD1 mouse assessed as tumor volume inhibition at 13 mg/kg, iv administered qd 3 times per week for 2 weeks relative to control; assay type: functional; details: NCI-H460, 336 h, read-out: TGI; in short: as §5
A-431 [28] = assay: Antitumor activity against human A431 cells xenografted in nude CD1 mouse assessed as tumor volume inhibition at 25 mg/kg, po administered qd 3 times per week for 2 weeks relative to control; assay type: functional; details: A-431, 336 h, read-out: TGI; in short: as §5
Mus musculus [29] = assay: Toxicity in nude CD1 mouse xenografted with human NCI-H460 NSCLC cells assessed as body weight loss at 25 mg/kg, po administered qd 3 times per week for 2 weeks; assay type: organism-based; design: dose 25 mg/kg, route oral; details: in vivo, 336 h; in short: as §5
Mus musculus [30] = assay: Toxicity in nude CD1 mouse xenografted with human NCI-H460 NSCLC cells assessed as body weight loss at 13 mg/kg, iv administered qd 3 times per week for 2 weeks; assay type: organism-based; design: dose 13 mg/kg, route intravenous; details: in vivo, 336 h; in short: as §5
Mus musculus [31] = assay: Toxicity in nude CD1 mouse xenografted with human A431 cells assessed as body weight loss at 25 mg/kg, po administered qd 3 times per week for 2 weeks; assay type: organism-based, A-431; design: dose 25 mg/kg, route oral; details: in vivo, 336 h; in short: as §5
[32] = Toxicity in po dosed nude CD1 mouse xenografted with human A431 cells assessed as mortality administered qd 3 times per week for 2 weeks; assay type: organism-based, A-431; details: in vivo
[33] = Toxicity in iv dosed nude CD1 mouse xenografted with human A431 cells assessed as mortality administered qd 3 times per week for 2 weeks; assay type: organism-based, A-431; details: in vivo

Structure (SMILES)	remaining at 3 h [1] [%]	remaining at 24 h [2] [%]	remaining at 24 h [3] [%]	Stability [4]	IC50 (NCI-H460 [5]) [nM]	IC50 (A-431 [6]) [nM]	solubility [11]	further results
Cl.NCCCCNC(=O)Oc1ccc(-c2ccc(/C=C/C(=O)O)cc2)cc1C12CC3CC(CC(C3)C1)C2	> 99	> 99	> 99	Stable	2600	3400	Insoluble	inhibition in vivo at 35 mg/kg (A-431 [7]): 1%; inhibition in vivo at 35 mg/kg (A-431 [8]): 0%; Activity (Mus musculus [9]): 6%; Activity (Mus musculus [10]): 3%
Cl.O=C(O)/C=C/c1ccc(-c2ccc(OC(=O)NCCN3CCOCC3)c(C34CC5CC(CC(C5)C3)C4)c2)cc1	> 99	> 99	85	Stable	920	1400	Insoluble	remaining at 6 h [12]: > 99%; inhibition in vivo at 37 mg/kg (A-431 [13]): 21%; inhibition in vivo at 37 mg/kg (A-431 [14]): 0%; Activity (Mus musculus [15]): 0%; Activity (Mus musculus [16]): 0%
Cl.O=C(O)/C=C/c1ccc(-c2ccc(OC(=O)N3CCC(N4CCCCC4)CC3)c(C34CC5CC(CC(C5)C3)C4)c2)cc1	> 99	> 99	> 99	Stable	> 10000	> 10000	Insoluble	Drug metabolism (Plasma [17]): 100%; Drug metabolism (Plasma [18]): 100%; Drug metabolism (Plasma [19]): 100%; Drug metabolism (Plasma [20]): 100%; Drug metabolism (Plasma [21]): 4.13%; inhibition in vivo at 40 mg/kg (A-431 [22]): 26%; inhibition in vivo at 40 mg/kg (A-431 [23]): 22%; Activity (Mus musculus [24]): 0%; Activity (Mus musculus [25]): 4%
O=C(O)/C=C/c1ccc(-c2ccc(O)c(C34CC5CC(CC(C5)C3)C4)c2)cc1 [ADAROTENE]	> 99	> 99	> 99	Stable	200	120	Insoluble	inhibition in vivo at 25 mg/kg (NCI-H460 [26]): 34%; inhibition in vivo at 13 mg/kg (NCI-H460 [27]): 37%; inhibition in vivo at 25 mg/kg (A-431 [28]): 36%; Activity (Mus musculus [29]): 9%; Activity (Mus musculus [30]): 8%; Activity (Mus musculus [31]): 12%; MTD at 336 h [32]: 25 mg/kg; MTD at 336 h [33]: 13 mg/kg
